# In ChEMBL document CHEMBL1127053, “3,4-Dimethyl-4-(3-hydroxyphenyl)piperidines: opioid antagonists with potent anorectant activity” (J Med Chem, 1993):
# Legend:
# [1] = molecular target: Dopamine receptor; test: Tested for affinity against dopamine autoreceptor using [3H]apomorphine in rat brain; type: tissue-based
# [2] = molecular target: Adrenergic receptor beta (Rattus norvegicus, UniProt P18090+P10608+P26255); test: Tested for affinity against beta-adrenergic using [3H]dihydroalprenolol in rat brain; type: tissue-based
# Method in brief: (§1)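 Radioligand binding in cortical membranes from male Sprague-Dawley rats (110-150 g). Ligands: [3H]serotonin for 5-HT1, [3H]QNB for muscarinic, [3H]WB4101 for α1, [3H]clonidine for α2, [3H]dihydroalprenolol for β-adrenergic.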
# [3] = molecular target: T1, Adrenergic receptor alpha-2 (Rattus norvegicus, UniProt P22086+P19328+P22909); test: Tested for affinity against alpha-2-adrenergic using [3H]clonidine in rat brain; type: tissue-based; method in brief: as §1
# T1 sequence (P22086 whole entry): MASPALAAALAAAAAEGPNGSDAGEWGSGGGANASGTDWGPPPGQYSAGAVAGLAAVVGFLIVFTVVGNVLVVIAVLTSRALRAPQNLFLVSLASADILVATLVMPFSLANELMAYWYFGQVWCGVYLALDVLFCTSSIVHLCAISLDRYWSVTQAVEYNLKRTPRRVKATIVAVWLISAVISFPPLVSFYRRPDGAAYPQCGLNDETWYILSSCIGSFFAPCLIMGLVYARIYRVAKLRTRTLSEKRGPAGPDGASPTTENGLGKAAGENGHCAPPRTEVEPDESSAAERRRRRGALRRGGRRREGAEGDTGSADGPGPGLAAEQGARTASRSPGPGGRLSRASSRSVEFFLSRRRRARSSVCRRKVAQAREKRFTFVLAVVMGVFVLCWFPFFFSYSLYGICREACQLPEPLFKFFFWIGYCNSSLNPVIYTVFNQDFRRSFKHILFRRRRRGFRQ
# T1 sequence (P19328 whole entry): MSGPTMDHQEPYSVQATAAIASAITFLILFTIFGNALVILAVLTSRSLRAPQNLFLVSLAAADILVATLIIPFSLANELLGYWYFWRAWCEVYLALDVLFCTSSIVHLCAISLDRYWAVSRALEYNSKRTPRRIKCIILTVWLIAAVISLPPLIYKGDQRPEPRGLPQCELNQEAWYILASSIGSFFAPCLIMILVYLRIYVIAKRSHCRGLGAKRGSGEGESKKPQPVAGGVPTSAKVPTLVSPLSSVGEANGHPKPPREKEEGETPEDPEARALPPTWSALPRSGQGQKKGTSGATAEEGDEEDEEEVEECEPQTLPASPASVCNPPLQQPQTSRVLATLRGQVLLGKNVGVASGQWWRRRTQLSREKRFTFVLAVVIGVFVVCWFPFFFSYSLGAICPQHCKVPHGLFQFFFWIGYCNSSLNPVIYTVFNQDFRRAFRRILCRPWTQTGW
# T1 sequence (P22909 whole entry): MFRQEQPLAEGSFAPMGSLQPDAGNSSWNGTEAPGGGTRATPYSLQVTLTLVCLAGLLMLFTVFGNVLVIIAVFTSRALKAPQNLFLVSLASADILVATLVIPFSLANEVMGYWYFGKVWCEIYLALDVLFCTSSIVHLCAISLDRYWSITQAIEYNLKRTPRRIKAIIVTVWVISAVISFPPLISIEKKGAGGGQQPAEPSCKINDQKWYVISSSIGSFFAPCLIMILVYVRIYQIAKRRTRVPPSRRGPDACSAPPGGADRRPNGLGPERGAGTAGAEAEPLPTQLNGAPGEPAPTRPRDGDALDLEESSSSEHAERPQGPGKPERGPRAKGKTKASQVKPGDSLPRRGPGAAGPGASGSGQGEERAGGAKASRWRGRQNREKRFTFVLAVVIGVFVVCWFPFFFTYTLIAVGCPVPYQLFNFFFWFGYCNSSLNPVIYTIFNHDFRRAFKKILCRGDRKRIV
# [4] = molecular target: Kappa-type opioid receptor (Rattus norvegicus) (UniProt P34975); test: Antagonism of bremazocine induced kappa receptor diuresis in rats at a concentration of 0.08 mg/kg subcutaneously; type: functional, organism-based; design: dose 0.08 mg/kg
# Kappa-type opioid receptor (Rattus norvegicus), sequence (P34975 whole entry): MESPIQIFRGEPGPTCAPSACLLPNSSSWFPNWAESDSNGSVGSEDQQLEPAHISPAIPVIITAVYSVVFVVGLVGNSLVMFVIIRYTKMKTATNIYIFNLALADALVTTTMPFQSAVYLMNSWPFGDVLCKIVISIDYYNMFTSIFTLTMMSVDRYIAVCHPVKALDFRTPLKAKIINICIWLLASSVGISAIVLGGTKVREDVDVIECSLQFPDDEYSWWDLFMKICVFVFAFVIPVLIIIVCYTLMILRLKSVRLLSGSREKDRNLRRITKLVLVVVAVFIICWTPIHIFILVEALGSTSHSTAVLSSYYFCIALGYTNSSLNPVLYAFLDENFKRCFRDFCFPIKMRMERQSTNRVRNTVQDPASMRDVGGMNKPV
# Method in brief: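 Male Long-Evans hooded rats (350-500 g), reused no more than twice weekly. Bremazocine 0.08 mg/kg sc, test antagonist sc on the opposite side without delay. Rats housed in metabolism cages; urine volume recorded at 2 and 5 h. 3 rats/dose, doses varied 2-fold. AD50 = dose reducing cumulative 5-h induced urination by 50%.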
compound,measurement,setting,value
C[C@H]1CN(CC[C@H](O)C2CCCCC2)CC[C@@]1(C)c1cccc(O)c1,IC50,[1],> 1 µM
same,IC50,[2],> 5 µM
same,IC50,[3],> 5 µM
same,AD50,[4],0.38 mg/kg
